Screens from PubChem BioAssay.
T cell HTS: T cell immune modulation candidate; 2C CD8+ T cell-vesicle binding, flow cytometry; active compounds read low; AID 2052; 330,000 compounds, 0.068% hits; response (vesicle binding), % at 7 µM;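 active = response, share of CD8 T cells binding vesicles, and their 90th percentile fluorescence all below set limits, cut at about 80% in these data, passing the limit was not always enough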;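 note: values below 100% mean blocked vesicle binding to the CD8+ T cells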
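Benchmarks: naked versus QL9-loaded vesicles / Assay system: purified 2C TCR transgenic mouse naive CD8+ T cells / Technique: high-throughput flow cytometry with anti-B7-1 and anti-CD8 staining / Timing: Cell–vesicle co-incubation 1.5 h at 37 °C, staining 20 min on ice / Read-out: percent CD8+ FL2 mean versus row control / Probe or stimulus: QL9-loaded Drosophila micro-vesicles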
HTR2A ag: agonists of mouse serotonin 5-HT2A receptor (HTR2A); P35363; CHO-K1 mHTR2A beta-arrestin complementation, luminescence; percent of 30 µM serotonin response; activation, % at 7.6 µM; 360,000 compounds, 0.66% hits; AID 624169;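 active = activation above a run cutoff, the mean activation of all tested compounds plus 3 SD, cut at about 14% in these data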
PP1 counter: PP1-alpha (human) inhibition in PP5 counter-screen; P62136; purified PP1alpha, OMFP fluorescence; inhibition, % at 6.7 µM; 320,000 compounds, 0.9% hits;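 active = inhibition above the mean inhibition of all tested compounds plus 3 SD, computed separately for each screening campaign, cut at about 15% in these data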
GASC-1 inh: blocks human GASC-1 demethylase activity; Q9H3R0; GST-JMJD2C(1-420) H3K9me3 demethylation, DELFIA europium; inhibition, % at 2.35 µM; 330,000 compounds, 0.069% hits; AID 2099;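 active = more than half of a compound's replicate wells show inhibition beyond 50%, single wells judged on their own value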;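 note: signal counts dimethyl H3K9 product captured on neutravidin plate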
Target sequence (Q9H3R0 1-420 limits assumed): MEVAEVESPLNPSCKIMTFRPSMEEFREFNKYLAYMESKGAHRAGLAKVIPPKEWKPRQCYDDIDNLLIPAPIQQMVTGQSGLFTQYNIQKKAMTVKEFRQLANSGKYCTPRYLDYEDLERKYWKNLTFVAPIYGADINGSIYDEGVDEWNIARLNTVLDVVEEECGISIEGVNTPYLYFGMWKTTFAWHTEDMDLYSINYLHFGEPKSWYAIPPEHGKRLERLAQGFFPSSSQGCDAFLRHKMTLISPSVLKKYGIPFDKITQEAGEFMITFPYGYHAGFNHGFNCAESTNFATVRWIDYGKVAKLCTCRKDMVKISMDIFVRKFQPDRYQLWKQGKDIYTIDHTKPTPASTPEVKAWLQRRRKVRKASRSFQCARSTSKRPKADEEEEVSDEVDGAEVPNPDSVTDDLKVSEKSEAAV
PP5 inh: PP5 (human) phosphatase inhibition | P53041 | AID 1987 | inhibition, % at 6.7 µM | purified PP5c, OMFP substrate fluorescence | 320,000 compounds, 0.18% hits;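 active = inhibition above the campaign's mean inhibition across all tested compounds plus 3 SD, cut at about 9.5% in these data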
Of the large screens only hits and unclear results are named; the others gave an inactive call. Hits are enriched below; roughly 1.7% of the tested compounds scored in any of these assays.

O=[N+]([O-])c1ccc(S(=O)(=O)N2CCN(c3ccnc4cc(Cl)ccc34)CC2)cc1	PP1 counter 17.3
O=C(NCC(=O)N(CCN1CCOCC1)C(C(=O)NC1CCCC1)c1ccccc1)c1cccs1 (configuration not stated)	none
O=C(NC1CC1)c1ccc(NS(=O)(=O)c2ccccc2)cc1	none
CSc1ccccc1NC(=O)COC(=O)Cn1cc(C(F)(F)F)ccc1=O	none
O=C(c1ccco1)N1CCN(CC(O)COc2ccc3oc4ccccc4c3c2)CC1 (configuration not stated)	HTR2A ag 14
CCN(C(=O)Cn1c(=O)oc2ccccc21)c1cccc(C(F)(F)F)c1	T cell HTS 51.6
c1ccc(-c2ncc(-c3ccn[nH]3)s2)cc1	PP1 counter 16
COc1cc(OC)cc(C(=O)Nc2ccc(-n3cnnn3)c(C)c2)c1	GASC-1 inh 88.8
Cn1cc([C@]2(O)C(=O)Nc3ccc(F)cc32)c2ccccc21	none (no result: T cell HTS, PP1 counter, GASC-1 inh, PP5 inh)
Cc1ccc(OCCC(=O)OCC(=O)Nc2ccc3[nH]c(=O)[nH]c3c2)cc1	none
N#CC(=Nc1cccc(F)c1)C1=C(O)c2ccccc2C1=O	none (no result: T cell HTS, PP1 counter, GASC-1 inh, PP5 inh)
COc1ccc(NC(=O)c2ccccc2)c([N+](=O)[O-])c1	none
COc1ccccc1NS(=O)(=O)c1cccc(C(=O)N2CCN(C(=O)c3ccco3)CC2)c1	none
Cc1ccc(C(=O)ON=C2CCN(c3ccc([N+](=O)[O-])cc3)CC2)cc1	PP1 counter 15.7
CC(=O)Nc1ccc(NC(=O)C2C3C=CC(C3)C2C(=O)O)cc1 (configuration not stated)	none
COc1cccc(C2c3cc4c(cc3OC(NNC(N)=O)C2C)OCO4)c1O (configuration not stated)	none (no result: T cell HTS, PP1 counter, GASC-1 inh, PP5 inh)
Cc1cccc(-n2ncc3c(N4CCCC4)ncnc32)c1	T cell HTS 0.0
CCN(C[C@H]1N[C@@](Cc2ccccc2)(C(=O)OC)[C@H]2C(=O)N(C)C(=O)[C@@H]12)S(=O)(=O)c1ccc(C(C)(C)C)cc1	none (no result: PP1 counter, GASC-1 inh, PP5 inh)
Cc1ccc(/C=C2\SC(=S)N(CCCC(=O)Nc3ccc(O)cc3)C2=O)cc1	none
Cc1cc(C)nc(Sc2ncnc(N)c2[N+](=O)[O-])n1	none
NC(=S)n1[nH]c(-c2ccc([N+](=O)[O-])cc2)c(N=Nc2ccc(O)cc2)c1=O	PP1 counter 17
CCOC(=O)C1(CC2CCCCO2)CCN(S(=O)(=O)c2ccc(C)s2)CC1 (configuration not stated)	T cell HTS 13
COc1ccc(C2CC(c3ccccc3)=NN2C(=O)CN2N=NC3C(=O)N(c4cccc(F)c4)C(=O)C32)cc1 (configuration not stated)	PP1 counter 16.6
CCCc1[nH]n(-c2nc3ccccc3s2)c(=O)c1C=NCCCN(CC)CC	PP1 counter 16
Cc1c(NC(=O)C(C)n2cc([N+](=O)[O-])cn2)c(=O)n(-c2ccccc2)n1C (configuration not stated)	none
Cc1ccc(N2C(=O)CC(NNc3nc4ccccc4s3)C2=O)cc1C (configuration not stated)	none
CN(C(=O)c1ccc(-c2nn(C)c(=O)c3ccccc23)cc1)C1CCCCC1	none
CC(=O)c1cccc(N(CC(=O)NC2CCCCC2)C(=O)CNC(=O)c2cccs2)c1	none
Cc1cccc(NC(=O)C2CCCN(S(=O)(=O)c3c(C)nn(C)c3C)C2)n1 (configuration not stated)	GASC-1 inh 63.0
Cc1cccn2c(=O)c(C(=O)NC3CC(C)CC(C)(C)C3)c(O)nc12 (configuration not stated)	GASC-1 inh 52.5
Cc1nn(C)c(N)c1C(O)(c1nccn1C)C(F)(F)F (configuration not stated)	GASC-1 inh 80.6
COC(=O)c1ccc(/C=C2/SC(=S)N(CCCC(=O)Nc3ccc(O)cc3)C2=O)cc1	PP1 counter 15.7
Cc1ccc(S(=O)(=O)Nc2cccc(-c3ccc(N4CCCCCC4)nn3)c2)cc1C	PP1 counter 17
CCOc1ccccc1/C=N\Nc1cnn(Cc2ccccc2)c(=O)c1Cl	PP1 counter 16
O=C(NCC1(N2CCOCC2)CCCCC1)c1cccc(S(=O)(=O)N2CCc3ccccc3C2)c1	none
CCOc1ccc(N=C2SC(C(=O)Nc3ccccc3C#N)C(N)=C2C(=O)Nc2ccc(Cl)cc2)cc1 (configuration not stated)	PP1 counter 19.3
